# Calls of active or inactive are those of the source. The rule behind the calls is not given here.
# Experiments:
# [1] = tested on: HCT-116; assay: Antiproliferative activity in p53 (-/-) human HCT116 cells incubated for 72 hrs by MTS assay; format: functional, cell-based; settings: HCT-116, 72 h
# In short: (§1)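 HCT116 p53(+/+) or p53(−/−) seeded at 1 × 10⁵ cells/mL, adhered 24 h, then treated 72 h with compounds diluted from DMSO stocks. Viability by MTS (CellTiter96 AQueous) with absorbance at 490 nm. Duplicate wells, three independent experiments; IC50 by non-linear regression.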
# [2] = Selectivity index, ratio of IC50 for antiproliferative activity in HEK293T cells to IC50 for antiproliferative activity in human MDA-MB-231 cells; format: toxicity, cell-based; settings: HEK293T cells versus MDA-MB-231 cells, read-out: Ratio IC50
# In short: (§2)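 Ratio of HEK 293T IC50 to MDA-MB-231 IC50 from 72 h MTT assays.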
# [3] = Selectivity index, ratio of IC50 for antiproliferative activity in HEK293T cells to IC50 for antiproliferative activity in human p53 (-/-) human HCT116 cells; format: toxicity, cell-based; settings: HEK293T cells versus p53 (-/-) HCT116 cells, read-out: Ratio IC50
# [4] = tested on: MCF7; assay: Antiproliferative activity in human MCF7 cells incubated for 72 hrs by MTT assay; format: functional, cell-based; settings: MCF7, 72 h
# In short: (§3)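 Cells grown in RPMI 1640 with 10% FBS, penicillin/streptomycin; seeded at 2 × 10⁵ cells/mL, allowed to adhere 24 h, then exposed 72 h to compounds diluted in medium from DMSO stocks. MTT added after medium change, 3 h, formazan dissolved in DMSO, absorbance at 570 nm. Triplicate wells, at least 3 independent experiments; IC50 by non-linear regression.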
# [5] = tested on: MDA-MB-231; assay: Antiproliferative activity in human MDA-MB-231 cells incubated for 72 hrs by MTT assay; format: functional, cell-based; settings: MDA-MB-231, 72 h; in short: as §3
# [6] = tested on: MDA-MB-231; assay: Induction of apoptosis in human MDA-MB-231 cells assessed as increase in caspase3/7 activity at antiproliferative IC50 level incubated for 48 hrs by Caspase-Glo 3/7 Assay; format: functional
# [7] = Selectivity index, ratio of IC50 for antiproliferative activity in HEK293T cells to IC50 for antiproliferative activity in human p53 (+/+) human HCT116 cells; format: toxicity, cell-based; settings: HEK293T cells versus p53 (+/+) HCT116 cells, read-out: Ratio IC50
# [8] = […], ratio of IC50 for antiproliferative activity in HEK293T cells to IC50 for antiproliferative activity in human MDA-MB-231 cells; format: toxicity, cell-based; settings: HEK293T cells versus MDA-MB-231 cells, read-out: Ratio IC50; in short: as §2
# [9] = tested on: HCT-116; assay: Antiproliferative activity in p53 (+/+) human HCT116 cells incubated for 72 hrs by MTS assay; format: functional, cell-based; settings: HCT-116, 72 h; in short: as §1
# [10] = Potency index, ratio of IC50 for antiproliferative activity in human p53 (+/+) human HCT116 cells to IC50 for antiproliferative activity in human MDA-MB-231 cells; format: functional
# [11] = tested on: HEK-293T; assay: Antiproliferative activity in human HEK293T cells incubated for 72 hrs by MTT assay; format: cell-based; in short: as §3
# [12] = Potency index, ratio of IC50 for antiproliferative activity in human p53 (-/-) human HCT116 cells to IC50 for antiproliferative activity in human MDA-MB-231 cells; format: functional
# [13] = Potency index, ratio of IC50 for antiproliferative activity in human MCF7 cells to IC50 for antiproliferative activity in human MDA-MB-231 cells; format: functional
# [14] = Selectivity index, ratio of IC50 for antiproliferative activity in HEK293T cells to IC50 for antiproliferative activity in human MCF7 cells; format: toxicity, cell-based; settings: HEK293T cells versus MCF7 cells, read-out: Ratio IC50
# In short: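 Ratio of HEK 293T IC50 to MCF-7 IC50 from 72 h MTT assays.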
# [15] = tested on: MDA-MB-231; assay: Induction of cell cycle arrest in human MDA-MB-231 cells at antiproliferative IC50 level by propidium iodide staining based flow cytometry; format: functional
# [16] = tested on: CCD-18Co; assay: Cytotoxicity in human CCD-18Co cells assessed as reduction in cell viability at antiproliferative IC50 (for p53 (+/+) human HCT116 cells) incubated for 72 hrs by MTS assay; format: cell-based
# In short: (§4)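 CCD-18Co colon fibroblasts grown in DMEM with 10% FBS, penicillin/streptomycin, Glutamax, NEAA. […] Viability by MTS, absorbance at 490 nm. Triplicate wells, at least 2 independent experiments; mean ± SEM.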
# [17] = tested on: HCT-116; assay: Induction of cell cycle arrest in p53 (+/+) human HCT116 cells assessed as accumulation at G0/G1 phase at antiproliferative IC50 level incubated for 48 hrs by propidium iodide staining based flow cytometry (reference value: 50.48%); format: functional
# [18] = tested on: HCT-116; assay: Increase in p53 protein expression in p53 (+/+) human HCT116 cells at antiproliferative IC50 level incubated for 72 hrs by Western blot; format: functional, cell-based
# In short: (§5)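 Lysed in NP-40 buffer, protein measured by Bradford, separated by 8%/14% SDS-PAGE, blotted to nitrocellulose. Probed overnight at 4 °C with anti-p53 (Pab-240) and anti-MDM2 (SMP-14), then HRP secondary with chemiluminescence. Ponceau S loading control, densitometry; two experiments.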
# [19] = tested on: CCD-18Co; assay: Cytotoxicity in human CCD-18Co cells assessed as reduction in cell viability at antiproliferative IC80 (for p53 (+/+) human HCT116 cells) incubated for 72 hrs by MTS assay; format: cell-based; in short: as §4
# [20] = tested on: HCT-116; assay: Induction of apoptosis in p53 (+/+) human HCT116 cells assessed as increase in early apoptotic cells level at antiproliferative IC50 level incubated for 72 hrs by Annexin-V and 7-AAD staining based flow cytometry; format: functional
# In short: (§6)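 Cells detached with Accutase and stained with Annexin V/7-AAD (Guava Nexin), 20 min at room temperature in the dark. Flow cytometry, ≥5000 events per sample; three independent experiments.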
# [21] = tested on: HCT-116; assay: Reduction in MDM2 protein expression in p53 (+/+) human HCT116 cells at antiproliferative IC50 level incubated for 72 hrs by Western blot; format: functional, cell-based; in short: as §5
# [22] = tested on: HCT-116; assay: Induction of cell cycle arrest in p53 (+/+) human HCT116 cells assessed as accumulation at S phase at antiproliferative IC50 level incubated for 24 hrs by propidium iodide staining based flow cytometry (reference value: 38.3%); format: functional
# [23] = tested on: HCT-116; assay: Induction of cell cycle arrest in p53 (+/+) human HCT116 cells assessed as accumulation at G0/G1 phase at antiproliferative IC50 level incubated for 24 hrs by propidium iodide staining based flow cytometry (reference value: 31.87%); format: functional
# [24] = tested on: HCT-116; assay: Induction of apoptosis in p53 (+/+) human HCT116 cells at 2 times antiproliferative IC50 level incubated for 72 hrs by Annexin-V and 7-AAD staining based flow cytometry; format: functional, cell-based; in short: as §6
# [25] = target: Tumour suppressor p53/oncoprotein Mdm2 (Homo sapiens) (UniProt P04637+Q00987); assay: Inhibition of p53/MDM2 interaction (unknown origin) transfected in p53 (-/-) human HCT116 cells at 10 uM incubated for 4 hrs by Venus-based bimolecular fluorescence complementation assay
# In short: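 HCT116 p53(−/−) co-transfected with V1-p53/MDM2-V2 BiFC plasmids using Lipofectamine 2000. Medium replaced 4–6 h after transfection, then compound (final 5 and 10 µM), nutlin-3a, or matched DMSO added; transfection period 24 h. Venus fluorescence read by flow cytometry and normalized to DMSO (100%). Three experiments.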
# [26] = tested on: HCT-116; assay: Induction of cell cycle arrest in p53 (+/+) human HCT116 cells assessed as accumulation at S phase at antiproliferative IC50 level incubated for 48 hrs by propidium iodide staining based flow cytometry (reference value: 22.67%); format: functional
# [27] = Potency index, ratio of IC50 for antiproliferative activity in human p53 (-/-) human HCT116 cells to IC50 for antiproliferative activity in human p53 (+/+) human HCT116; format: functional
# [28] = tested on: HCT-116; assay: Induction of cell cycle arrest in p53 (+/+) human HCT116 cells assessed as accumulation at G2/M phase at antiproliferative IC50 level incubated for 24 hrs by propidium iodide staining based flow cytometry (reference value: 25.85%); format: functional
# [29] = tested on: HCT-116; assay: Induction of cell cycle arrest in p53 (+/+) human HCT116 cells assessed as accumulation at G2/M phase at antiproliferative IC50 level incubated for 48 hrs by propidium iodide staining based flow cytometry (reference value: 26.85%); format: functional
# Chain of Tumour suppressor p53/oncoprotein Mdm2 (Homo sapiens) (P04637 whole entry, looked up): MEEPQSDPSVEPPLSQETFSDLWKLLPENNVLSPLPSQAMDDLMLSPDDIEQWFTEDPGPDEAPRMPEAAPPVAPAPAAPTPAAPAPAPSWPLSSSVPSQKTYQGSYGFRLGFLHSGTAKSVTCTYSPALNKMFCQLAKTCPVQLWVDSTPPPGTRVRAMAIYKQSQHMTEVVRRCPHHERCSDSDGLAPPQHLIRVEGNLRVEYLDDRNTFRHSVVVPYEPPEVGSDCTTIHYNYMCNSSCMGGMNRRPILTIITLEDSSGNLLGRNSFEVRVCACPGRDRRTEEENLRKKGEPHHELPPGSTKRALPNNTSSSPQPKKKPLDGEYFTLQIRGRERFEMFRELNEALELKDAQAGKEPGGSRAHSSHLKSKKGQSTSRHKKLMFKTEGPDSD
# Chain of Tumour suppressor p53/oncoprotein Mdm2 (Homo sapiens) (Q00987 whole entry, looked up): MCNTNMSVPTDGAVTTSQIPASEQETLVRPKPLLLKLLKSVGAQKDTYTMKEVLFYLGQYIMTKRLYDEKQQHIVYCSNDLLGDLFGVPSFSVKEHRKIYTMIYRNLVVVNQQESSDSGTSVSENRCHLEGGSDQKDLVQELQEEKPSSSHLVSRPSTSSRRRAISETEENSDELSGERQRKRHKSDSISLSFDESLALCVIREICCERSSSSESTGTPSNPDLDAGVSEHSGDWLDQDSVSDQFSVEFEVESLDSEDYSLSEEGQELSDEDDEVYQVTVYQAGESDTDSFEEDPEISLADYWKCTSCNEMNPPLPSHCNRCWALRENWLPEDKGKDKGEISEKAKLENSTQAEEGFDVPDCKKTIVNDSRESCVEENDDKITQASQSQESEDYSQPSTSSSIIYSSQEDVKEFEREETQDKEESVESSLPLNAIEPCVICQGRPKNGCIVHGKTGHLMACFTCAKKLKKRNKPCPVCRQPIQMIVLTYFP
IC50 [1],IC50 [4],IC50 [5],IC50 [9],Compound,selectivity ratio [3],selectivity ratio [7],selectivity ratio [8],IC50 [11],selectivity ratio [14],Activity [16],Activity [17],Activity [19],fold change (FC) [20],Activity [22],Activity [23],Activity [24],Activity [26],other results
22.5 µM,23 µM,6.7 µM,22.2 µM,O=C1Nc2ccc(Br)cc2C12N(c1ccccc1)N=C(c1ccccc1)N2c1ccccc1 (centres undefined),2.5,2.5,≥ 2.5,56.3 µM,2.4 to 2.5,–,–,–,–,–,–,–,–,selectivity ratio [2]: ≥ 2.4; fold change (FC) [6]: 2.5; Ratio IC50 [10]: >=2.4; Ratio IC50 [12]: >=2.4; Ratio IC50 [13]: >=2.4; Activity [15]: inactive
17.7 µM,9.5 µM,7.6 µM,13.9 µM,O=C1Nc2ccc(Br)cc2C12N(c1ccccc1Cl)N=C(c1cccc(Cl)c1)N2c1cccc(Cl)c1 (centres undefined),< 2,1.5,–,21.4 µM,2.3,Non-Toxic,65.49%,40%,2.8,42.61%,34.54%,Dose-dependent effect,33.41%,Activity [18]: Active; Activity [21]: Active; inhibition [25]: Active; Ratio IC50 [27]: 1.3
17.9 µM,9.8 µM,8.9 µM,16.3 µM,O=C1Nc2ccc(Cl)cc2C12N(c1ccccc1)N=C(c1ccccc1)N2c1cccc(Cl)c1 (centres undefined),2.5 to 5.6,2.5 to 5.6,≥ 2.5,> 100 µM,2.5 to 10.2,Non-Toxic,58%,40%,3.1,36.42%,50.11%,Dose-dependent effect,31.34%,Activity [28]: 13.87%; Activity [29]: 13.65%
